From ChEMBL document CHEMBL1158426, “Semisynthesis and pharmacological activities of Tetrac analogs: angiogenesis modulators” (Bioorg Med Chem Lett, 2009)

Species on record: Gallus gallus
Assay: Antiangiogenic activity in chicken embryo chorioallantoic membrane model assessed as inhibition of FGF-induced angiogenesis at 1 uM treated 1 hr after FGF challenge measured after 48 hrs relative to control
Format: functional, tissue-based
Conditions: not given
Procedure, shortened: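 Live chick chorioallantoic membrane was exposed to FGF with or without test agent, with PBS as a control. New vessel formation was scored as branch points and reported as mean ± SEM, n = 8. Percent inhibition was calculated against the FGF control.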
With `O=C(Cc1cc(I)c(Oc2cc(I)c(OCC3CO3)c(I)c2)c(I)c1)OCC1CO1` (configuration not stated) the inhibition was 31%. `O=C(O)Cc1cc(I)c(Oc2cc(I)c(OCC3CO3)c(I)c2)c(I)c1` (configuration not stated) showed an inhibition of 62%. For `CC(C)[Si](OC(=O)Cc1cc(I)c(Oc2cc(I)c(OCC3CO3)c(I)c2)c(I)c1)(C(C)C)C(C)C` (configuration not stated), the inhibition was 96%. `O=C(Cc1cc(I)c(Oc2cc(I)c(OCC3CO3)c(I)c2)c(I)c1)N1CCCCC1` (configuration not stated) showed an inhibition of 44%. Compound `CC(C)[Si](OC(=O)Cc1cc(I)c(Oc2cc(I)c(O)c(I)c2)c(I)c1)(C(C)C)C(C)C` has an inhibition of 75%. With `CC(C)(C)OC(=O)Cc1cc(I)c(Oc2cc(I)c(O)c(I)c2)c(I)c1` the inhibition was 88%. Compound `O=C(Cc1cc(I)c(Oc2cc(I)c(O)c(I)c2)c(I)c1)N1CCCCC1` has an inhibition of 15%. `O=C(O)Cc1cc(I)c(Oc2cc(I)c(O)c(I)c2)c(I)c1` [TETRAC] gave an inhibition of 85%.

Species on record: Mus musculus
Assay: Antiangiogenic activity in […] mouse assessed as inhibition of FGF-induced angiogenesis at 10 ug/Matrigel plug measured after 15 days of Matrigel injection using […] reagent staining by ELISA
Format: functional
Conditions: in the assay text read “after 14 days” for “after 15 days”
Procedure, shortened: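 Mice housed 4 per cage at 20–24 °C, 60–70% humidity, 12 h light/dark, food and water ad libitum, with 5 days' acclimation. Matrigel thawed overnight at 4 °C, kept on ice, injected subcutaneously with FGF. Dissected plugs were stripped of peritoneum, homogenized in ddH₂O for 5–10 min, and spun at 4000 rpm for 10 min. Supernatant was mixed with Drabkin's reagent for 15–30 min at room temperature for hemoglobin measurement.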
For `O=C(Cc1cc(I)c(Oc2cc(I)c(OCC3CO3)c(I)c2)c(I)c1)OCC1CO1` (configuration not stated), the “inhibition (INH)” value was 100%. With `O=C(O)Cc1cc(I)c(Oc2cc(I)c(OCC3CO3)c(I)c2)c(I)c1` (configuration not stated) the “inhibition (INH)” value was 100%. For `CC(C)[Si](OC(=O)Cc1cc(I)c(Oc2cc(I)c(OCC3CO3)c(I)c2)c(I)c1)(C(C)C)C(C)C` (configuration not stated), the “inhibition (INH)” value was 100%. In the case of `O=C(Cc1cc(I)c(Oc2cc(I)c(OCC3CO3)c(I)c2)c(I)c1)N1CCCCC1` (configuration not stated), the “inhibition (INH)” value is reported as 80%. With `CC(C)[Si](OC(=O)Cc1cc(I)c(Oc2cc(I)c(O)c(I)c2)c(I)c1)(C(C)C)C(C)C` the “inhibition (INH)” value was 104%. In the case of `CC(C)(C)OC(=O)Cc1cc(I)c(Oc2cc(I)c(O)c(I)c2)c(I)c1`, the “inhibition (INH)” value is reported as 95%. For `O=C(Cc1cc(I)c(Oc2cc(I)c(O)c(I)c2)c(I)c1)N1CCCCC1`, the “inhibition (INH)” value was 104%. With `O=C(O)Cc1cc(I)c(Oc2cc(I)c(O)c(I)c2)c(I)c1` [TETRAC] the “inhibition (INH)” value was 90%.

Tested on: not listed separately
Assay: Dissociation constant, pKa of the compound
Format: physicochemical
Conditions: not given
For `O=C(O)Cc1cc(I)c(Oc2cc(I)c(O)c(I)c2)c(I)c1` [TETRAC], the pKa was 4.3.
